Data from ChEMBL document CHEMBL1152462, “Betulinic acid derivatives that target gp120 and inhibit multiple genetic subtypes of human immunodeficiency virus type 1” (Antimicrob Agents Chemother, 2008).
The source made the active and inactive calls. No cut-off for these calls is given here.

How the values were obtained:
[1] = system: Human immunodeficiency virus 1; experiment: Antiviral activity against HIV1 CAP.2.00.G3 infected in human TZM-b1 cells assessed as inhibition of viral infection after 2 days postinfection by luciferase reporter gene assay; format: functional, organism-based; conditions: Human immunodeficiency virus 1, CAP.2.00.G3, TZM-b1, 48 h
Method in brief: (§1)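 Single-round infection of TZM-bl cells with 200 TCID50 of virus in the presence of varying compound concentrations, top concentration 15 µM. After 2 days, medium was removed and Bright-Glo reagent added to read luminescence. IC50 is the concentration giving 50% reduction in luciferase RLU relative to virus-control wells.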

[2] = system: Human immunodeficiency virus 1; experiment: Antiviral activity against HIV1 SS1196.1 infected in human TZM-b1 cells assessed as inhibition of viral infection after 2 days postinfection by luciferase reporter gene assay; format: functional, organism-based; conditions: Human immunodeficiency virus 1, SS1196.1, TZM-b1, 48 h; method in brief: as §1
[3] = system: Human immunodeficiency virus 1; experiment: Antiviral activity against HIV1 Q23.71 infected in human TZM-b1 cells assessed as inhibition of viral infection after 2 days postinfection by luciferase reporter gene assay; format: functional, organism-based; conditions: Human immunodeficiency virus 1, Q23.71, TZM-b1, 48 h; method in brief: as §1
[4] = system: Human immunodeficiency virus 1; experiment: Antiviral activity against HIV1 Q769.d22 infected in human TZM-b1 cells assessed as inhibition of viral infection after 2 days postinfection by luciferase reporter gene assay; format: functional, organism-based; conditions: Human immunodeficiency virus 1, Q769.d22, TZM-b1, 48 h; method in brief: as §1
[5] = system: Human immunodeficiency virus 1; experiment: Antiviral activity against HIV1 QH0515.1 infected in human TZM-b1 cells assessed as inhibition of viral infection after 2 days postinfection by luciferase reporter gene assay; format: functional, organism-based; conditions: Human immunodeficiency virus 1, QH0515.1, TZM-b1, 48 h; method in brief: as §1
[6] = Cytotoxicity against human TZM-bl cells after 2 days by trypan blue exclusion assay; format: cell-based; conditions: 48 h
[7] = system: Human immunodeficiency virus 1; experiment: Antiviral activity against HIV1 CAP244.2.00.D3 infected in human TZM-b1 cells assessed as inhibition of viral infection after 2 days postinfection by luciferase reporter gene assay; format: functional, organism-based; conditions: Human immunodeficiency virus 1, CAP244.2.00.D3, TZM-b1, 48 h; method in brief: as §1
[8] = system: Human immunodeficiency virus 1; experiment: Antiviral activity against HIV1 Du123.6 infected in human TZM-b1 cells assessed as inhibition of viral infection after 2 days postinfection by luciferase reporter gene assay; format: functional, organism-based; conditions: Human immunodeficiency virus 1, Du123.6, TZM-b1, 48 h; method in brief: as §1
[9] = system: Human immunodeficiency virus 1; experiment: Antiviral activity against HIV1 Q461.e2 infected in human TZM-b1 cells assessed as inhibition of viral infection after 2 days postinfection by luciferase reporter gene assay; format: functional, organism-based; conditions: Human immunodeficiency virus 1, Q461.e2, TZM-b1, 48 h; method in brief: as §1
[10] = system: Human immunodeficiency virus 1; experiment: Antiviral activity against HIV1 ZM55F.PB28a infected in human TZM-b1 cells assessed as inhibition of viral infection after 2 days postinfection by luciferase reporter gene assay; format: functional, organism-based; conditions: Human immunodeficiency virus 1, ZM55F.PB28a, TZM-b1, 48 h; method in brief: as §1
[11] = system: Human immunodeficiency virus 1; experiment: Antiviral activity against HIV1 Du422.1 infected in human TZM-b1 cells assessed as inhibition of viral infection after 2 days postinfection by luciferase reporter gene assay; format: functional, organism-based; conditions: Human immunodeficiency virus 1, Du422.1, TZM-b1, 48 h; method in brief: as §1
[12] = system: Human immunodeficiency virus 1; experiment: Antiviral activity against HIV1 Q168.a2 infected in human TZM-b1 cells assessed as inhibition of viral infection after 2 days postinfection by luciferase reporter gene assay; format: functional, organism-based; conditions: Human immunodeficiency virus 1, Q168.a2, TZM-b1, 48 h; method in brief: as §1
[13] = system: Human immunodeficiency virus 1; experiment: Antiviral activity against HIV1 Du151.2 infected in human TZM-b1 cells assessed as inhibition of viral infection after 2 days postinfection by luciferase reporter gene assay; format: functional, organism-based; conditions: Human immunodeficiency virus 1, Du151.2, TZM-b1, 48 h; method in brief: as §1
[14] = system: Human immunodeficiency virus 1; experiment: Antiviral activity against HIV1 RHPA4259.7 infected in human TZM-b1 cells assessed as inhibition of viral infection after 2 days postinfection by luciferase reporter gene assay; format: functional, organism-based; conditions: Human immunodeficiency virus 1, RHPA4259.7, TZM-b1, 48 h; method in brief: as §1
[15] = system: Human immunodeficiency virus 1; experiment: Antiviral activity against HIV1 ZM214M.PL15 infected in human TZM-b1 cells assessed as inhibition of viral infection after 2 days postinfection by luciferase reporter gene assay; format: functional, organism-based; conditions: Human immunodeficiency virus 1, ZM214M.PL15, TZM-b1, 48 h; method in brief: as §1
[16] = system: Human immunodeficiency virus 1; experiment: Antiviral activity against HIV1 Q259.d2.17 infected in human TZM-b1 cells assessed as inhibition of viral infection after 2 days postinfection by luciferase reporter gene assay; format: functional, organism-based; conditions: Human immunodeficiency virus 1, Q259.d2.17, TZM-b1, 48 h; method in brief: as §1
[17] = system: Human immunodeficiency virus 1; experiment: Antiviral activity against HIV1 Q842.d12 infected in human TZM-b1 cells assessed as inhibition of viral infection after 2 days postinfection by luciferase reporter gene assay; format: functional, organism-based; conditions: Human immunodeficiency virus 1, Q842.d12, TZM-b1, 48 h; method in brief: as §1
[18] = system: Human immunodeficiency virus 1; experiment: Antiviral activity against HIV1 ZM197M.PB7 infected in human TZM-b1 cells assessed as inhibition of viral infection after 2 days postinfection by luciferase reporter gene assay; format: functional, organism-based; conditions: Human immunodeficiency virus 1, ZM197M.PB7, TZM-b1, 48 h; method in brief: as §1
[19] = system: Human immunodeficiency virus 1; experiment: Antiviral activity against HIV1 ZM109F.PB4 infected in human TZM-b1 cells assessed as inhibition of viral infection after 2 days postinfection by luciferase reporter gene assay; format: functional, organism-based; conditions: Human immunodeficiency virus 1, ZM109F.PB4, TZM-b1, 48 h; method in brief: as §1
[20] = Cytotoxicity against human TZM-bl cells at 15 uM after 2 days by trypan blue exclusion assay; format: cell-based; conditions: 48 h
[21] = system: Human immunodeficiency virus 1; experiment: Antiviral activity against HIV1 NL4-3 infected in human TZM-b1 cells assessed as inhibition of viral infection after 2 days postinfection by luciferase reporter gene assay; format: functional, organism-based; conditions: Human immunodeficiency virus 1, NL4-3, TZM-b1, 48 h; method in brief: as §1
[22] = system: Human immunodeficiency virus 1; experiment: Antiviral activity against HIV1 TRO.11 infected in human TZM-b1 cells assessed as inhibition of viral infection after 2 days postinfection by luciferase reporter gene assay; format: functional, organism-based; conditions: Human immunodeficiency virus 1, TRO.11, TZM-b1, 48 h; method in brief: as §1
[23] = system: Human immunodeficiency virus 1; experiment: Antiviral activity against HIV1 REJO4541.67 infected in human TZM-b1 cells assessed as inhibition of viral infection after 2 days postinfection by luciferase reporter gene assay; format: functional, organism-based; conditions: Human immunodeficiency virus 1, REJO4541.67, TZM-b1, 48 h; method in brief: as §1
[24] = system: Human immunodeficiency virus 1; experiment: Antiviral activity against HIV1 5768.4 infected in human TZM-b1 cells assessed as inhibition of viral infection after 2 days postinfection by luciferase reporter gene assay; format: functional, organism-based; conditions: Human immunodeficiency virus 1, 5768.4, TZM-b1, 48 h; method in brief: as §1
[25] = system: Human immunodeficiency virus 1; experiment: Antiviral activity against HIV1 6535.3 infected in human TZM-b1 cells assessed as inhibition of viral infection after 2 days postinfection by luciferase reporter gene assay; format: functional, organism-based; conditions: Human immunodeficiency virus 1, 6535.3, TZM-b1, 48 h; method in brief: as §1
[26] = system: Human immunodeficiency virus 1; experiment: Antiviral activity against HIV1 HXB2 infected in human TZM-b1 cells assessed as inhibition of viral infection after 2 days postinfection by luciferase reporter gene assay; format: functional, organism-based; conditions: Human immunodeficiency virus 1, HXB2, TZM-b1, 48 h; method in brief: as §1
[27] = system: Human immunodeficiency virus 1; experiment: Antiviral activity against HIV1 WITO4160.33 infected in human TZM-b1 cells assessed as inhibition of viral infection after 2 days postinfection by luciferase reporter gene assay; format: functional, organism-based; conditions: Human immunodeficiency virus 1, WITO4160.33, TZM-b1, 48 h; method in brief: as §1
[28] = target: Envelope glycoprotein gp160 (Human immunodeficiency virus type 1 group M subtype B (isolate YU-2)(HIV-1)) (UniProt P35961); experiment: Inhibition of HIV1 (isolate YU2) envelope glycoprotein 120-mediated membrane fusion between virus-transfected african green monkey COS cells and human TZM-bl cells by luciferase-based cell-cell fusion assay in presence of IC9564; conditions: Human immunodeficiency virus type 1 (isolate YU2)
Chain of Envelope glycoprotein gp160 (Human immunodeficiency virus type 1 group M subtype B (isolate YU-2)(HIV-1)) (P35961 whole entry, the tested form may be a part): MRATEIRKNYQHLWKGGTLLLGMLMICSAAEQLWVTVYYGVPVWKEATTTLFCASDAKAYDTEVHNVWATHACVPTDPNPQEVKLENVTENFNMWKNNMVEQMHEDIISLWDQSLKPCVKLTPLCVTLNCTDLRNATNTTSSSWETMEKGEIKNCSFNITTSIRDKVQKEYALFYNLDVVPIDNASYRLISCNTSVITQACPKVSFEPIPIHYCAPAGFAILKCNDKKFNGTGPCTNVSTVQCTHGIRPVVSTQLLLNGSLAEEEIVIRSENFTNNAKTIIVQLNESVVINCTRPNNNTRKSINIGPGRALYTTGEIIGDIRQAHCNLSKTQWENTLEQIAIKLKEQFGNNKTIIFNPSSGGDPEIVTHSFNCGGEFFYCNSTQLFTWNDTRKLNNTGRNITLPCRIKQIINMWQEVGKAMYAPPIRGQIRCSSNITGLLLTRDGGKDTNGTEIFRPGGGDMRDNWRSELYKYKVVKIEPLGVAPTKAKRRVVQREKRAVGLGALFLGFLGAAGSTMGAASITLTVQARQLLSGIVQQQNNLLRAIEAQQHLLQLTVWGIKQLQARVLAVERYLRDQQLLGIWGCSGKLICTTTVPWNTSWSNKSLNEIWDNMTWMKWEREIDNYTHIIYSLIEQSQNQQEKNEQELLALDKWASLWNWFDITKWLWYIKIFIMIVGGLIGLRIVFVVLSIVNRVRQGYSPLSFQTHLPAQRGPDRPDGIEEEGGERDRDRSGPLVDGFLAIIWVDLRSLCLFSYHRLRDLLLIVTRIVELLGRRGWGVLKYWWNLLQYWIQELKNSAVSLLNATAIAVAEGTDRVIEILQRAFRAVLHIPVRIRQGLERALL

[29] = system: Human immunodeficiency virus 1; experiment: Inhibition of V3-speciifc monoclonal antibody 447-52 binding to HIV1 Ba-L gp120 by ELISA-based competitive binding assay
HOS [30] = experiment: Inhibition of HIV1 3B gp120/CD4 complex binding to CCR5 expressing HOS cells at […] after 1 hr by competitive binding assay; format: cell-based; conditions: Human immunodeficiency virus 1
Method in brief: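 HOS.CCR5 cells were plated on poly-D-lysine and held overnight at 37°C. Soluble CD4 (4.5 nM) was premixed 1:1 with gp120 (Ba-L or IIIB) for 15 min at room temperature. The complex was added to cells with compound at 5 µg/ml for 1 h at 37°C. Bound gp120 was detected with FITC anti-gp120 (1 h), washed three times in PBS, and read by fluorescence at 490/520 nm.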

[31] = Ratio of inhibition of HIV1 […] envelope glycoprotein 120-mediated membrane fusion to inhibition of HIV1 (isolate YU2) envelope glycoprotein 120-mediated membrane fusion
[32] = system: Human immunodeficiency virus 1; experiment: Inhibition of V3-speciifc monoclonal antibody 447-52D binding to HIV1 3B gp120 by ELISA-based competitive binding assay
[33] = system: Human immunodeficiency virus 1; experiment: Inhibition of V3-speciifc monoclonal antibody […] binding to HIV1 Ba-L gp120 by ELISA-based competitive binding assay
HOS [34] = experiment: Inhibition of HIV1 Ba-L gp120/CD4 complex binding to CCR5 expressing HOS cells at 5 µg/ml after 1 hr by competitive binding assay; conditions: Human immunodeficiency virus 1
[35] = system: Human immunodeficiency virus 1; experiment: Inhibition of V3-speciifc monoclonal antibody 39F binding to HIV1 3B gp120 by ELISA-based competitive binding assay

Molecule | IC50 [1] [nM] | IC50 [2] [nM] | IC50 [3] [nM] | IC50 [4] [nM] | IC50 [5] [nM] | IC50 [6] [nM] | IC50 [7] [nM] | IC50 [8] [nM] | IC50 [9] [nM] | IC50 [10] [nM] | IC50 [11] [nM] | IC50 [12] [nM] | IC50 [13] [nM] | IC50 [14] [nM] | IC50 [15] [nM] | IC50 [16] [nM] | IC50 [17] [nM] | IC50 [18] [nM] | IC50 [19] [nM] | Activity [20] | other results
enfuvirtide | 2230 | 1020 | 910 | 2230 | 2230 | > 50000 | 1830 | 330 | 1740 | 710 | 560 | 780 | 450 | 760 | 2670 | 1010 | 2450 | 2230 | 90 | Non-toxic | IC50 [21]: 1910 nM; IC50 [22]: 1670 nM; IC50 [23]: 1110 nM; IC50 [24]: 1450 nM
C=C(C)[C@@H]1CC[C@]2(C(=O)NCCCCCCCNC(C)=O)CC[C@]3(C)[C@H](CC[C@@H]4[C@@]5(C)CC[C@H](O)C(C)(C)[C@@H]5CC[C@]43C)[C@@H]12 | 140 | 220 | 450 | 3700 | 1050 | > 50000 | 400 | 80 | 380 | 340 | 170 | 310 | 190 | 640 | 48 | 280 | 390 | 90 | 400 | Non-toxic | IC50 [25]: 1030 nM; IC50 [26]: 70 nM; IC50 [21]: 110 nM; IC50 [27]: 140 nM; IC50 [22]: 790 nM; IC50 [23]: 850 nM; IC50 [24]: 450 nM
Cc1ccc(-c2ccc3c(c2)C=C(C(=O)Nc2ccc(C[N+](C)(C)C4CCOCC4)cc2)CCC3)cc1 |  |  |  |  |  |  |  |  |  |  |  |  |  |  |  |  |  |  |  |  | Activity [28]: 0.053 ng/mL
C=C(C)[C@@H]1CC[C@]2(C(=O)NCCCCCCCC(=O)N[C@@H](CC(C)C)[C@H](O)CC(=O)O)CC[C@]3(C)[C@H](CC[C@@H]4[C@@]5(C)CC[C@H](O)C(C)(C)[C@@H]5CC[C@]43C)[C@@H]12 | 80 | 210 | 1610 | 4070 | 1260 | > 50000 | 1210 | 90 | 310 | 750 | 650 | 620 | 810 | 820 | 70 | 250 | 810 | 90 | 810 | Non-toxic | IC50 [25]: 7300 nM; inhibition [29]: Active; inhibition (HOS [30]): Active; IC50 [26]: 80 nM; Ratio [31]: 30; IC50 [21]: 100 nM; inhibition [32]: Dose-dependent effect; IC50 [27]: 390 nM; IC50 [22]: 750 nM; IC50 [23]: 1070 nM; inhibition [33]: inactive; inhibition (HOS [34]): Active; inhibition [35]: Dose-dependent effect; IC50 [24]: 670 nM
